# Reference: ChEMBL document CHEMBL1135593, “Design and synthesis of a pro-drug of vinblastine targeted at treatment of prostate cancer with enhanced efficacy and reduced systemic toxicity” (J Med Chem, 2002)
# Where a name gives a salt, the structure may show the parent alone.
# What was measured:
# LNCaP [1] = experiment: Percent tumor weight reduction after intraperitoneal injection of conjugate dose to nude mice bearing LNCaP tumor xenografts; format: functional, Mus musculus
# Summary of the method: (§1)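 Nude mice bearing human prostate LNCaP (PSA-secreting) xenografts were given the conjugate intraperitoneally for 5 consecutive days and followed over six weeks. Serum PSA, tumor weight and body weight were measured at study end. Results are percent relative to vehicle-treated controls, with P values.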
# T47D = experiment: In vitro concentration required to kill 50% of T47D human breast ductal carcinoma cell line; format: functional, cell-based
# Summary of the method: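 T47D is a PSA-nonsecreting human breast ductal carcinoma line, used as a control for PSA-secreting LNCaP cells. Compounds were tested in cell culture. EC50 is the dose that kills 50% of the tumor cells.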
# COLO 320 = experiment: In vitro concentration required to kill 50% of COLO 320 human colorectal carcinoma cell line; format: functional, cell-based
# Summary of the method: (§2)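 Cell-kill assay in culture. LNCaP is a PSA-secreting human prostate cancer line. Colo320 is a PSA-nonsecreting human colorectal carcinoma line, used as the non-PSA control. EC50 is the compound dose that kills 50% of the tumor cells.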
# Mus musculus [2] = experiment: Maximum nonlethal drug dose administered intraperitoneally to non tumor bearing nude mice; format: functional
# Summary of the method: (§3)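 Nontumor-bearing nude mice were dosed intraperitoneally once daily for 5 consecutive days. MTD is the maximum dose that could be given on this schedule without lethality. P values are reported.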
# LNCaP [3] = experiment: In vitro concentration required to kill 50% of LNCaP human prostate cancer cell line; format: functional, cell-based; summary of the method: as §2
# [4] = Percent PSA reduction after intraperitoneal injection of conjugate dose to nude mice bearing LNCaP tumor xenografts; format: functional, Mus musculus; summary of the method: as §1
# Mus musculus [5] = experiment: Intraperitoneal dose administered to non tumor bearing nude mice; format: functional; summary of the method: as §3
# PSA = experiment: Time required for PSA to hydrolyze 50% compound at a molar ratio of 1:100; format: ADME; settings: PSA (enzyme)
# Summary of the method: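 Conjugate and purified human PSA were mixed at a 100:1 molar ratio (substrate:enzyme) in 50 mM Tris·HCl and 140 mM NaCl, pH 7.4. Samples were incubated at 37 °C for 0, 30, 60, 120, 180 or 240 min. T1/2 is the time to 50% cleavage.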
Compound,Weight reduction (LNCaP [1]),EC50 (T47D),EC50 (COLO 320),MTD (Mus musculus [2]),EC50 (LNCaP [3]),Reduction [4],Dose (Mus musculus [5]),half-life (PSA)
CC[C@]1(O)C[C@@H]2CN(CCc3c([nH]c4ccccc34)[C@@](C(=O)OC)(c3cc4c(cc3OC)N(C)C3C45CCN4CC=C[C@](CC)(C45)[C@@H](O)[C@]3(O)C(=O)OC)C2)C1 (some centres not stated),16%,150 nM,200 nM,0.26 µM/kg,100 nM,14%,0.26 µM/kg,
CC[C@]1(O)C[C@@H]2CN(CCc3c([nH]c4ccccc34)[C@@](C(=O)OC)(c3cc4c(cc3OC)N(C)C3C45CCN4CC=C[C@](CC)(C45)[C@@H](OC(=O)CN)[C@]3(O)C(=O)OC)C2)C1 (some centres not stated),,,1800 nM,,300 nM,,,
CC[C@]1(O)C[C@@H]2CN(CCc3c([nH]c4ccccc34)[C@@](C(=O)OC)(c3cc4c(cc3OC)N(C)C3C45CCN4CC=C[C@](CC)(C45)[C@@H](OC(=O)[C@@H](N)CC(C)C)[C@]3(O)C(=O)OC)C2)C1 (some centres not stated),,,6000 nM,,4000 nM,,,
CC[C@]1(O)C[C@@H]2CN(CCc3c([nH]c4ccccc34)[C@@](C(=O)OC)(c3cc4c(cc3OC)N(C)C3C45CCN4CC=C[C@](CC)(C45)[C@@H](OC(=O)C4CCCN4)[C@]3(O)C(=O)OC)C2)C1.O=C(O)C(F)(F)F (some centres not stated),60%,1600 nM,3000 nM,4.6 µM/kg,1000 nM,33%,4.6 µM/kg,
CC[C@]1(O)C[C@@H]2CN(CCc3c([nH]c4ccccc34)[C@@](C(=O)OC)(c3cc4c(cc3OC)N(C)C3C45CCN4CC=C[C@](CC)(C45)[C@@H](OC(=O)[C@H](CC(C)C)NC(=O)[C@H](CO)NC(=O)[C@H](CCC(N)=O)NC(=O)C(NC(=O)[C@H](CO)NC(=O)[C@H](CO)NC(=O)[C@H]4CC(O)CN4C(C)=O)C4CCCCC4)[C@]3(O)C(=O)OC)C2)C1.O=C(O)C(F)(F)F (some centres not stated),,,87000 nM,,40000 nM,,,35 min
CC[C@]1(O)C[C@@H]2CN(CCc3c([nH]c4ccccc34)[C@@](C(=O)OC)(c3cc4c(cc3OC)N(C)[C@H]3[C@@](O)(C(=O)OC)[C@H](OC(C)=O)[C@]5(CC)C=CCN6CC[C@]43[C@@H]65)C2)C1 [VINBLASTINE SULFATE],,,,,500 nM,,,
